SENP1 inh: blocks the human SENP1 SUMO protease catalytic domain. inhibition, % at 10 µM. Q9P0U3. recombinant SENP1 catalytic domain, CyPet-SUMO1-YPet FRET cleavage. AID 624204. 0.21% of 360,000 active;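 active means inhibition at least 30% at 10 µM, raw YFP signal under a set limit, fluorescence ratio 0.5 to 1.5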
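Compound: 10 µM single point, 0.5% DMSO; Test system: hSENP1 catalytic domain, recombinant; Timing: 50 min reaction at room temperature; Technique: FRET, CFP and YFP emission; Control set: no-enzyme wells low, DMSO-plus-enzyme wells high control.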
SENP8 block-1: inhibitors of human SENP8 protease | Q96LD8 | recombinant SENP8, Nedd8 substrate fluorescence | inhibition, % at 20 µM | 0.64% of 360,000 active | AID 602440; in the data active means inhibition mostly above about 40%, no sharp cut-off; inactive means mostly below about 27%
Target sequence (Q96LD8 whole entry, looked up): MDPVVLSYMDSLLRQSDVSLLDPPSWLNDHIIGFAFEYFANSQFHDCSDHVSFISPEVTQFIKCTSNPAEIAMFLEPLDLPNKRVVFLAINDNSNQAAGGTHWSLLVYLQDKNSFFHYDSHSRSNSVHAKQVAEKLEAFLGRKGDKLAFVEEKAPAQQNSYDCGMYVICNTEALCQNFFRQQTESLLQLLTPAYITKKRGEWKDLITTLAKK
SENP6 block: blocks the human protease SENP6; inhibition, % at 10 µM; Q9GZR1; Recombinant SENP6 catalytic domain, aminoluciferin luminescence; 1.8% of 330,000 active; AID 2599;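 active means inhibition above about 50% at the single tested dose, limit read from the data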
SENP7 block: blocks the human protease SENP7 | recombinant SENP7, Z-RLRGG-aminoluciferin luminescence, 40 min | inhibition, % at 5 µM | 1.5% of 330,000 active;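 active means inhibition above about 50% at the single test dose, limit read from the data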
UCH37 DUB inh: human UCH37 deubiquitinating enzyme inhibition; Q9Y5K5; purified proteasome/UCH37, Ub-AMC cleavage fluorescence; inhibition, % (concentration not given with the values); 0.33% of 330,000 active; AID 588478;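 active means mean inhibition over replicate wells above about 20%, limit read from the data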
Target sequence (Q9Y5K5 whole entry, looked up): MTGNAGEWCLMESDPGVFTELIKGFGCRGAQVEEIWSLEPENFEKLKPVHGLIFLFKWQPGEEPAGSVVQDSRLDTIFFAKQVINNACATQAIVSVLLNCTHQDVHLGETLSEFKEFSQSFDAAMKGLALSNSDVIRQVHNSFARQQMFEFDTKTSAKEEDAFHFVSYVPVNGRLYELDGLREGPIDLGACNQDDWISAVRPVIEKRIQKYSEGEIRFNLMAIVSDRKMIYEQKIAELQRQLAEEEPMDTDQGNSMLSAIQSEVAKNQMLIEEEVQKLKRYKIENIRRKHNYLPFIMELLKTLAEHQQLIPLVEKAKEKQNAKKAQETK
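System: Proteasome-associated human UCH37 deubiquitinase; Input: 0.15 nM proteasome in added enzyme buffer; Also added: Ub-AMC substrate from 1 µM stock; Incubation: 30 min compound-proteasome preincubation then 25 min substrate reaction, room temperature; Detection: fluorescence, ex 355 nm, em 460 nm; Read-out: % inhibition of Ub-AMC cleavage fluorescence; Benchmarks: no-proteasome and no-compound wells.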
SENP8 block-2: inhibitors of human SENP8 protease | inhibition, % at 10 µM | purified SENP8, Z-RLRGG-aminoluciferin cleavage, luminescence | 1.2% of 330,000 active | AID 2540; in the data active means inhibition above about 50%
SENP8 conf: human SENP8 inhibition, confirmed; shares compounds with SENP7 block; Recombinant SENP8, Z-RLRGG-aminoluciferin luminescence, 60 min; inhibition, % at 12.5 µM; 40% of 6,200 active;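 active means mean inhibition across replicates above about 50%, limit read from the data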
SENP6 confirm: confirmation of human SENP6 protease inhibitors | shares compounds with SENP7 block | recombinant SENP6, Z-RLRGG-aminoluciferin luminescence | inhibition, % at 12.5 µM | 58% of 6,200 active | AID 488915
SENP7 conf: human SENP7 inhibition, confirmed; shares compounds with SENP7 block; recombinant SENP7, Z-RLRGG-aminoluciferin luminescence, 40 min; inhibition, % at 12.5 µM; 69% of 6,200 active
Casp3 select: caspase-3 inhibition (SENP selectivity assay) | shares compounds with SENP7 block | purified caspase-3, Z-DEVD-aminoluciferin luminescence, 60 min | inhibition, % at 12.5 µM | 60% of 6,200 active | AID 488918;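 active means mean inhibition above about 50%, limit read from the data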
Luc interf: counter-screen for SENP inhibitors: luminescence interference | Pre-incubated SENP8/Z-RLRGG-aminoluciferin, luciferase luminescence interference | shares compounds with SENP7 block | inhibition, % at 12.5 µM | 39% of 6,200 active;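 active means mean inhibition above about 50% when retested at one dose, limit read from the data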
A number is an active result. Rows were chosen to be rich in hits. Some 2.6% of all compounds tested hit in one or more screens of this group.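 How the source made its calls, unless noted: active means mean inhibition above about 50% in the one-dose retest (limit read from the data); inactive means the rest.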

Results for CC(C)(C)c1ccc(C(=O)c2c[nH]c(C(=O)O)c2)cc1 ?
SENP1 inh: inactive; SENP8 block-1: inactive; SENP6 block: 85; SENP7 block: 75; UCH37 DUB inh: inactive; SENP8 block-2: 78; SENP8 conf: inactive; SENP6 confirm: 76; SENP7 conf: 95; Casp3 select: inactive; Luc interf: 84

What do the screens show for `CC(=O)N(C)c1ccc(N=NC2C(=O)N(C(N)=S)N=C2C)cc1` (stereo not drawn)?
SENP1 inh: inactive; SENP8 block-1: inactive; SENP6 block: inactive; SENP7 block: 80.2; UCH37 DUB inh: inactive; SENP8 block-2: 76.7; SENP8 conf: 86.2; SENP6 confirm: 84.4; SENP7 conf: 97.2; Casp3 select: 95.2; Luc interf: 86.7

What do the screens show for `Cc1cc(OC(C)C(=O)N(Cc2cccs2)C2CCS(=O)(=O)C2)ccc1Cl` (stereo not drawn)?
SENP1 inh: inactive; SENP8 block-1: inactive; SENP6 block: inactive; SENP7 block: inactive; UCH37 DUB inh: inactive; SENP8 block-2: inactive

What do the screens show for `COc1ccc(C=NNC(=O)CC(=O)NN=Cc2ccc(OC)cc2)cc1`?
UCH37 DUB inh: inactive

How did O=C(NN=Cc1sc(=O)n(-c2ccccc2)c1Cl)c1ccccc1 do in these assays?
UCH37 DUB inh: inactive

What do the screens show for `O=C1N(c2ccccc2)CCN1c1ccccc1`?
SENP1 inh: inactive; SENP8 block-1: inactive; SENP6 block: 83.3; SENP7 block: 88.5; UCH37 DUB inh: inactive; SENP8 block-2: 69.7; SENP8 conf: inactive; SENP6 confirm: inactive; SENP7 conf: inactive; Casp3 select: inactive; Luc interf: inactive

Results for CSc1nsc(N/N=C/c2ccc3c(c2)OCO3)c1C#N ?
SENP1 inh: inactive; SENP8 block-1: inactive; SENP6 block: inactive; SENP7 block: 53; SENP8 block-2: inactive; SENP8 conf: inactive; SENP6 confirm: inactive; SENP7 conf: inactive; Casp3 select: inactive; Luc interf: inactive

Results for CC(=NNC(=O)c1ccc(C)s1)c1cccnc1 ?
UCH37 DUB inh: inactive

Results for CC(C)n1cc(/C=N/Nc2ccc(C(=O)O)cc2)c2ccccc21 ?
SENP1 inh: inactive; SENP8 block-1: inactive; SENP6 block: 82; SENP7 block: 61; SENP8 block-2: 80; SENP8 conf: 90; SENP6 confirm: 89; SENP7 conf: 96; Casp3 select: 61; Luc interf: 55

What do the screens show for `COC(=O)c1ccc(NC(=O)Nc2ccc(F)c(Cl)c2)cc1`?
SENP1 inh: inactive; SENP8 block-1: inactive; SENP6 block: inactive; SENP7 block: 58.4; UCH37 DUB inh: inactive; SENP8 block-2: inactive; SENP8 conf: inactive; SENP6 confirm: inactive; SENP7 conf: 83.5; Casp3 select: inactive; Luc interf: inactive

Results for CCc1cc(-c2ccc3c(c2)COc2c4ccccc4nn2-3)on1 ?
SENP1 inh: inactive; SENP8 block-1: inactive; SENP6 block: 81; SENP7 block: inactive; UCH37 DUB inh: inactive; SENP8 block-2: 89; SENP8 conf: inactive; SENP6 confirm: 89; SENP7 conf: 94; Casp3 select: 70; Luc interf: inactive

How did C(=NNc1nn[nH]n1)c1ccccc1 do in these assays?
UCH37 DUB inh: inactive

What do the screens show for `O=C1OC(Nc2ccc3ncccc3c2)c2ccccc21` (stereo not drawn)?
SENP1 inh: inactive; SENP8 block-1: inactive; SENP6 block: 72; SENP7 block: inactive; UCH37 DUB inh: inactive; SENP8 block-2: inactive; SENP8 conf: inactive; SENP6 confirm: inactive; SENP7 conf: inactive; Casp3 select: inactive; Luc interf: inactive

Results for Cc1ccc(-c2nc3n(n2)Cc2ccccc2-3)cc1 ?
SENP1 inh: inactive; SENP8 block-1: inactive; SENP6 block: 97.3; SENP7 block: 99.2; UCH37 DUB inh: inactive; SENP8 block-2: 96.2; SENP8 conf: 80.0; SENP6 confirm: 91.4; SENP7 conf: 103.1; Casp3 select: 98.1; Luc interf: 67.6

How did CCOc1ccc(C(=O)Nc2cc(C)ccn2)cc1 do in these assays?
SENP1 inh: inactive; SENP8 block-1: inactive; SENP6 block: 90.9; SENP7 block: 96.2; UCH37 DUB inh: inactive; SENP8 block-2: 90.8; SENP8 conf: inactive; SENP6 confirm: 89.8; SENP7 conf: 100.1; Casp3 select: 96.4; Luc interf: 90.6

What do the screens show for `Fc1ccc(-c2csc(NC3=NCCC3)n2)cc1`?
SENP1 inh: inactive; SENP8 block-1: inactive; SENP6 block: inactive; SENP7 block: inactive; UCH37 DUB inh: inactive; SENP8 block-2: inactive

What do the screens show for `Cc1ccc(C(=O)Nc2cccc(C(=O)O)c2)cc1S(=O)(=O)N1CCCCC1`?
SENP1 inh: inactive; SENP8 block-1: inactive; SENP6 block: 92.6; SENP7 block: 94.4; UCH37 DUB inh: inactive; SENP8 block-2: 88.0; SENP8 conf: 96.2; SENP6 confirm: 96.0; SENP7 conf: 101.6; Casp3 select: 82.8; Luc interf: 78.9

How did Nc1nc(-c2ccccc2)nc2sc3c(c12)CCCC3 do in these assays?
SENP1 inh: inactive; SENP8 block-1: inactive; SENP6 block: 84; SENP7 block: 75; UCH37 DUB inh: inactive; SENP8 block-2: 58; SENP8 conf: inactive; SENP6 confirm: 70; SENP7 conf: 90; Casp3 select: inactive; Luc interf: inactive

How did Nc1ccc2c(c1)C(=O)c1ccc(Br)cc1-2 do in these assays?
SENP1 inh: inactive; SENP8 block-1: inactive; UCH37 DUB inh: inactive

Results for CC(C)c1nnc(NC(=O)c2cccs2)s1 ?
SENP1 inh: inactive; SENP8 block-1: inactive; SENP6 block: inactive; SENP7 block: inactive; UCH37 DUB inh: inactive; SENP8 block-2: inactive

Results for Cc1c(NC(=O)c2cc3c(s2)CCCC3)c(=O)n(-c2ccccc2)n1C ?
SENP1 inh: inactive; SENP8 block-1: inactive; SENP6 block: inactive; SENP7 block: inactive; UCH37 DUB inh: inactive; SENP8 block-2: 61; SENP8 conf: inactive; SENP6 confirm: inactive; SENP7 conf: inactive; Casp3 select: inactive; Luc interf: inactive
